According to ChEMBL document CHEMBL4043304, “Synthesis and Evaluation of Hydrogen Peroxide Sensitive Prodrugs of Methotrexate and Aminopterin for the Treatment of Rheumatoid Arthritis” (J Med Chem, 2018):
Converted amounts (≈) assume the structure as drawn. Blank lines part the entries; values can stand above or below the compound they belong to. The source made the active and inactive calls. The rule behind the calls is not given here.

How the values were obtained:
[1] = Prodrug activation in DMSO/PBS mixture assessed as formation of Dimethyl (4-(((2,4-Diaminopteridin-6-yl)methyl)(methyl)amino)-benzoyl)-L-glutamate at 50 uM after <3 hrs in presence of 0.5 mM H2O2 by RP-UPLC-MS method
How it was run: (§1)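 50 µM prodrug in 30% DMSO/PBS pH 7.4 at 37 °C with diclofenac internal standard. Started with H2O2 at 0.5 mM final. Sampled 5 min to 4 h (some compounds to 48 h). RP-UPLC-UV at 306 nm. No-H2O2 control run in parallel. Triplicate.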

[2] = Kinetic solubility of the compound in DMSO/PBS mixture after 20 hrs by RP-UPLC-UV method; assay type: physicochemical; details: read-out: Kinetic_solubility
How it was run: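 100 µM compound in 1% DMSO/PBS pH 7.4, shaken 20 h at 37 °C. Centrifuged to remove insoluble material; supernatant quantified by RP-UPLC-UV at 306 nm. Triplicate.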

[3] = tested on: NCI-H460; test: Cytotoxicity against human NCI-H460 cells assessed as decrease in cell viability preincubated with H2O2 for 24 hrs followed by cell addition measured after 48 hrs by MTS assay; assay type: functional, cell-based
How it was run: (§2)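 Compound pre-activated at 125 µM with 1.25 mM H2O2 in DMSO:PBS 1:1, 24 h at 21 °C. Then added to MCF-7 or NCI-H460 cells (24 h attached) for 48 h. Final H2O2 <10 µM. MTS read at 490 nm. Triplicate. IC50 by non-linear regression.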

[4] = tested on: MCF7; test: Cytotoxicity against human MCF7 cells assessed as decrease in cell viability preincubated with H2O2 for 24 hrs followed by cell addition measured after 48 hrs by MTS assay; assay type: functional, cell-based; how it was run: as §2
[5] = Metabolic stability in human plasma at 20 uM after 24 hrs by RP-UPLC-UV method; assay type: ADME, cell-free; details: read-out: Stability
How it was run: (§3)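 Reconstituted lyophilized human or mouse plasma mixed about 1:1 with PBS and pre-warmed to 37 °C. Compound added to 20 µM final. […] Procaine (human) and diltiazem (mouse) as controls.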

[6] = tested on: Mus musculus; test: Antiarthritic activity in collagen-induced DBA/1J mouse arthritis model assessed as reduction of macroscopic score at 9.7 mg/kg, ip administered daily for 2 weeks starting on day 27 post first immunization measured thrice per week during compound dosing relative to control; assay type: functional, organism-based
How it was run: (§4)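 Male DBA/1J mice (8–9 wk, n = 8/group). Arthritis induced by intradermal tail-base immunization with 100 µg chicken type-II collagen in CFA on day −1, with a 50 µg boost on day 21. Daily i.p. dosing in 2% DMSO/PBS for 14 days from day 27. Blinded scoring three times weekly, 0–15 per limb (max 60). Vehicle group as control. Mann-Whitney test.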

[7] = Chemical stability in PBS/DMSO mixture at pH 7.4 after 24 hrs by RP-UPLC-UV method; assay type: physicochemical; details: read-out: Stability
[8] = Half life in PBS/DMSO mixture at pH 7.4 by RP-UPLC-UV method; assay type: physicochemical
[9] = Prodrug activation in DMSO/PBS mixture assessed as formation of methotrexate at 100 uM after 24 hrs in presence of 0.25 to 10 mM H2O2 by RP-UPLC-MS method
How it was run: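 Prodrug from 1 mM DMSO stock in PBS pH 7.4 with diclofenac internal standard. Started with H2O2 solutions of 10, 5, 1, 0.5 or 0.25 mM (stock concentrations). Incubated at 37 °C and sampled 5 min to 24 h (48 h for some). RP-UPLC-UV at 306 nm. PBS-only control run. Triplicate.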

[10] = Prodrug activation in DMSO/PBS mixture assessed as formation of methotrexate at 50 uM after <3 hrs in presence of 0.5 mM H2O2 by RP-UPLC-MS method; how it was run: as §1
[11] = Metabolic stability in mouse plasma at 20 uM after 8 hrs by RP-UPLC-UV method; assay type: ADME, cell-free; details: read-out: Stability; how it was run: as §3
[12] = Half life in SGF by RP-UPLC-UV method; assay type: physicochemical
How it was run: (§5)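 SGF or SIF (SIF adjusted to pH 7.5) dosed from a 10 mM DMSO stock. Incubated at 37 °C and sampled at 0, 1, 2, 4 and 24 h. Run in triplicate.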

[13] = Half life in mouse plasma at 20 uM by RP-UPLC-UV method; assay type: ADME, cell-free; how it was run: as §3
[14] = tested on: NCI-H460; test: Cytotoxicity against human NCI-H460 cells assessed as decrease in cell viability after 48 hrs by MTS assay; assay type: functional, cell-based
How it was run: (§6)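 MCF-7 (DMEM) or NCI-H460 (RPMI), 10% FBS, seeded at 10^4 or 7×10^3 cells/well respectively and attached for 24 h. Exposed to serial compound concentrations for 48 h, then MTS read at 490 nm. DMSO ≤0.4% matched controls. Triplicate. IC50 by non-linear regression.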

[15] = Half life in SIF by RP-UPLC-UV method; assay type: physicochemical; how it was run: as §5
[16] = Half life in human plasma at 20 uM by RP-UPLC-UV method; assay type: ADME, cell-free; how it was run: as §3
[17] = tested on: Mus musculus; test: Toxicity in collagen-induced DBA/1J mouse arthritis model assessed as decrease in body weight at 9.7 mg/kg, ip administered daily for 2 weeks starting on day 27 post first immunization measured thrice per week during compound dosing; assay type: organism-based; details: in vivo, 336 h
How it was run: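 CIA in male DBA/1J mice (8–9 wk, n = 8/group) from chicken type-II collagen/CFA immunization (day −1, boost day 21). Daily i.p. dosing in 2% DMSO/PBS for 14 days starting day 27. Body weight recorded three times weekly as a general-health indicator, compared with vehicle. Data are mean ± SEM.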

[18] = tested on: MCF7; test: Cytotoxicity against human MCF7 cells assessed as decrease in cell viability after 48 hrs by MTS assay; assay type: functional, cell-based; how it was run: as §6
[19] = Intrinsic clearance in CD1 mouse liver microsomes at 10 uM after 5 to 240 mins by RP-UPLC-UV method; assay type: ADME, microsome; details: read-out: CLH
How it was run: (§7)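 Pooled male liver microsomes (human, or CD-1 mouse) in PBS at 37 °C with 10 µM compound. Reaction started with NADPH. Aliquots taken 0–60 min (mouse also 120 and 240 min) and quenched with cold MeCN/diclofenac. Read by RP-UPLC-UV, ln[C] vs time, first order. No-NADPH control run; verapamil (human) or diphenhydramine (mouse) as reference.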

[20] = Intrinsic clearance in human liver microsomes at 10 uM after 5 to 60 mins by RP-UPLC-UV method; assay type: ADME, microsome; details: read-out: CLH; how it was run: as §7
[21] = tested on: Mus musculus; test: Antiarthritic activity in collagen-induced DBA/1J mouse arthritis model assessed as decrease in incidence of arthritis at 9.7 mg/kg, ip administered daily for 2 weeks starting on day 27 post first immunization measured thrice per week during compound dosing relative to control; assay type: functional, organism-based; how it was run: as §4
[22] = Prodrug activation in DMSO/PBS mixture assessed as formation of aminopterin at 50 uM measured within 2 hrs in presence of 0.5 mM H2O2 by RP-UPLC-MS method; how it was run: as §1
[23] = Prodrug activation in DMSO/PBS mixture assessed as formation of (S)-dimethyl 2-(4-(((2,4-diaminopteridin-6-yl)methyl)(4-hydroxybenzyl)amino)benzamido)pentanedioate at 50 uM measured within 2 hrs in presence of 0.5 mM H2O2 by RP-UPLC-MS method; how it was run: as §1
[24] = Prodrug activation in DMSO/PBS mixture assessed as formation of (S)-dimethyl 2-(4-((2,4-diaminopteridin-6-yl)methylamino)benzamido)pentanedioate at 50 uM measured within 2 hrs in presence of 0.5 mM H2O2 by RP-UPLC-MS method; how it was run: as §1
[25] = Prodrug activation in DMSO/PBS mixture assessed as formation of (S)-dimethyl 2-(4-((2,4-diaminopteridin-6-yl)methylamino)benzamido)pentanedioate at 50 uM after 2 hrs in presence of 0.5 mM H2O2 by RP-UPLC-MS method

solubility kinetic at 20 h [2]: 3 µM (≈ 1.98 µg/mL)
SMILES: COC(=O)CC[C@H](NC(=O)c1ccc(N(C)Cc2cnc3nc(N)nc(NC(=O)OCc4ccc(B(O)O)cc4)c3n2)cc1)C(=O)OC
Drug metabolism [1]: > 95%

remaining at 24 h, 20 µM [5]: 70%
remaining at 24 h [7]: > 90%
half-life [8]: 238 h
remaining at 8 h, 20 µM [11]: 62%
half-life [12]: 8 h
half-life at 20 µM [13]: 17 h
solubility kinetic at 20 h [2]: 87 µM (≈ 55 µg/mL)
half-life [15]: 239 h
half-life at 20 µM [16]: 70 h
microsomal CLint at 10 µM [19]: 6.4 µL/min/mg
microsomal CLint at 10 µM [20]: 2.2 µL/min/mg
SMILES: CN(Cc1cnc2nc(N)nc(NC(=O)OCc3ccc(B(O)O)cc3)c2n1)c1ccc(C(=O)N[C@@H](CCC(=O)O)C(=O)O)cc1
Activity [3]: Active
Activity [4]: Active
Activity [6]: Active
Drug metabolism [9]: Metabolite detected
Drug metabolism [10]: Metabolite detected
Activity [14]: inactive
Activity [17]: Non-Toxic
Activity [18]: inactive
Activity [21]: Active

solubility kinetic at 20 h [2]: 4.1 µM (≈ 2.47 µg/mL)
SMILES: COC(=O)CC[C@H](NC(=O)c1ccc(N(Cc2ccc(B(O)O)cc2)Cc2cnc3nc(N)nc(N)c3n2)cc1)C(=O)OC
Drug metabolism [22]: Metabolite not detected
Drug metabolism [23]: Metabolite detected
Drug metabolism [24]: Metabolite not detected
Drug metabolism [25]: Metabolite detected

SMILES: COC(=O)CC[C@H](NC(=O)c1ccc(N(C)Cc2cnc3nc(N)nc(NC(=O)OCc4ccc(B(O)O)c(C)c4)c3n2)cc1)C(=O)OC
Drug metabolism [1]: > 95%
